Test results published in ChEMBL document CHEMBL5058577, “EUbOPEN Chemogenomics Library 2 (Multiplex)” (2022).

System: Fibroblast
Experiment: Multiplex assay against human fibroblast
Assay type: toxicity, cell-based
Outline: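 Phenotypes for tubulin, mitochondrial mass and membrane permeability are expressed as per cents of healthy-nucleus cells. Cells were stained live at seeding with Hoechst33342, BioTracker Green Microtubule Cytoskeleton Dye, MitoTracker Red and Annexin V Alexa Fluor 680, then imaged after compound addition on a CQ1 microscope at 37°C and 5% CO2. Machine-learning gating in CellPathfinder separated Hoechst high-intensity objects from normal cells, divided normal cells by nuclear state (healthy, pyknosed, fragmented) and divided pyknosed cells into mitotic or apoptotic.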

[1] = 12 h, 1 µM, compound concentration 1 uM, replicate 1
[2] = 12 h, 1 µM, compound concentration 1 uM, replicate 2
[3] = 12 h, 10 µM, compound concentration 10 uM, replicate 1
[4] = 12 h, 10 µM, compound concentration 10 uM, replicate 2
[5] = 24 h, 1 µM, compound concentration 1 uM, replicate 1
[6] = 24 h, 1 µM, compound concentration 1 uM, replicate 2
[7] = 24 h, 10 µM, compound concentration 10 uM, replicate 1
[8] = 24 h, 10 µM, compound concentration 10 uM, replicate 2
[9] = 48 h, 1 µM, compound concentration 1 uM, replicate 1
[10] = 48 h, 1 µM, compound concentration 1 uM, replicate 2
[11] = 48 h, 10 µM, compound concentration 10 uM, replicate 1
[12] = 48 h, 10 µM, compound concentration 10 uM, replicate 2

CCNC1(C(N)=O)CCN(c2ncnc3c2nc(-c2ccccc2Cl)n3-c2ccc(Cl)cc2)CC1 [OTENABANT]
Population Apoptotic (%) [1]: 26% | Population Fragmented Nuclei (%) [1]: 19% | Population Healthy Nuclei (%) [1]: 63% | Population Hoechst High Intensity Objects (%) [1]: 6% | Population Membrane Permeable-Phenotype (%) [1]: 1% | Population Mitochondria Different-Phenotype (%) [1]: 7% | Population Mitotic Cells (%) [1]: 73% | Population Normal (%) [1]: 93% | Population Pyknosed Nuclei (%) [1]: 17% | Population Tubulin-Different-Phenotype (%) [1]: 44% | Total Cell Count [1]: 161 | Population Apoptotic (%) [2]: 37% | Population Fragmented Nuclei (%) [2]: 25% | Population Healthy Nuclei (%) [2]: 48% | Population Hoechst High Intensity Objects (%) [2]: 2% | Population Membrane Permeable-Phenotype (%) [2]: 6% | Population Mitochondria Different-Phenotype (%) [2]: 10% | Population Mitotic Cells (%) [2]: 62% | Population Normal (%) [2]: 97% | Population Pyknosed Nuclei (%) [2]: 26% | Population Tubulin-Different-Phenotype (%) [2]: 50% | Total Cell Count [2]: 156 | Population Apoptotic (%) [3]: 57% | Population Fragmented Nuclei (%) [3]: 22% | Population Healthy Nuclei (%) [3]: 64% | Population Hoechst High Intensity Objects (%) [3]: 4% | Population Membrane Permeable-Phenotype (%) [3]: 0% | Population Mitochondria Different-Phenotype (%) [3]: 16% | Population Mitotic Cells (%) [3]: 42% | Population Normal (%) [3]: 95% | Population Pyknosed Nuclei (%) [3]: 12% | Population Tubulin-Different-Phenotype (%) [3]: 90% | Total Cell Count [3]: 170 | Population Apoptotic (%) [4]: 40% | Population Fragmented Nuclei (%) [4]: 30% | Population Healthy Nuclei (%) [4]: 48% | Population Hoechst High Intensity Objects (%) [4]: 3% | Population Membrane Permeable-Phenotype (%) [4]: 12% | Population Mitochondria Different-Phenotype (%) [4]: 18% | Population Mitotic Cells (%) [4]: 59% | Population Normal (%) [4]: 96% | Population Pyknosed Nuclei (%) [4]: 21% | Population Tubulin-Different-Phenotype (%) [4]: 87% | Total Cell Count [4]: 216 | Population Apoptotic (%) [5]: 26% | Population Fragmented Nuclei (%) [5]: 17% | Population Healthy Nuclei (%) [5]: 66% | Population Hoechst High Intensity Objects (%) [5]: 4% | Population Membrane Permeable-Phenotype (%) [5]: 0% | Population Mitochondria Different-Phenotype (%) [5]: 8% | Population Mitotic Cells (%) [5]: 73% | Population Normal (%) [5]: 95% | Population Pyknosed Nuclei (%) [5]: 15% | Population Tubulin-Different-Phenotype (%) [5]: 44% | Total Cell Count [5]: 154 | Population Apoptotic (%) [6]: 34% | Population Fragmented Nuclei (%) [6]: 27% | Population Healthy Nuclei (%) [6]: 43% | Population Hoechst High Intensity Objects (%) [6]: 5% | Population Membrane Permeable-Phenotype (%) [6]: 9% | Population Mitochondria Different-Phenotype (%) [6]: 14% | Population Mitotic Cells (%) [6]: 65% | Population Normal (%) [6]: 94% | Population Pyknosed Nuclei (%) [6]: 29% | Population Tubulin-Different-Phenotype (%) [6]: 57% | Total Cell Count [6]: 155 | Population Apoptotic (%) [7]: 54% | Population Fragmented Nuclei (%) [7]: 22% | Population Healthy Nuclei (%) [7]: 64% | Population Hoechst High Intensity Objects (%) [7]: 2% | Population Membrane Permeable-Phenotype (%) [7]: 0% | Population Mitochondria Different-Phenotype (%) [7]: 37% | Population Mitotic Cells (%) [7]: 45% | Population Normal (%) [7]: 97% | Population Pyknosed Nuclei (%) [7]: 12% | Population Tubulin-Different-Phenotype (%) [7]: 96% | Total Cell Count [7]: 174 | Population Fragmented Nuclei (%) [8]: 37% | Population Healthy Nuclei (%) [8]: 48% | Population Hoechst High Intensity Objects (%) [8]: 5% | Population Membrane Permeable-Phenotype (%) [8]: 7% | Population Mitochondria Different-Phenotype (%) [8]: 30% | Population Normal (%) [8]: 94% | Population Pyknosed Nuclei (%) [8]: 13% | Population Tubulin-Different-Phenotype (%) [8]: 88% | Total Cell Count [8]: 235 | Population Apoptotic (%) [9]: 68% | Population Fragmented Nuclei (%) [9]: 18% | Population Healthy Nuclei (%) [9]: 69% | Population Hoechst High Intensity Objects (%) [9]: 8% | Population Membrane Permeable-Phenotype (%) [9]: 0% | Population Mitochondria Different-Phenotype (%) [9]: 3% | Population Mitotic Cells (%) [9]: 31% | Population Normal (%) [9]: 91% | Population Pyknosed Nuclei (%) [9]: 12% | Population Tubulin-Different-Phenotype (%) [9]: 41% | Total Cell Count [9]: 167 | Population Apoptotic (%) [10]: 59% | Population Fragmented Nuclei (%) [10]: 33% | Population Healthy Nuclei (%) [10]: 42% | Population Hoechst High Intensity Objects (%) [10]: 5% | Population Membrane Permeable-Phenotype (%) [10]: 13% | Population Mitochondria Different-Phenotype (%) [10]: 18% | Population Mitotic Cells (%) [10]: 40% | Population Normal (%) [10]: 94% | Population Pyknosed Nuclei (%) [10]: 23% | Population Tubulin-Different-Phenotype (%) [10]: 72% | Total Cell Count [10]: 143 | Population Apoptotic (%) [11]: 78% | Population Fragmented Nuclei (%) [11]: 30% | Population Healthy Nuclei (%) [11]: 61% | Population Hoechst High Intensity Objects (%) [11]: 8% | Population Membrane Permeable-Phenotype (%) [11]: 0% | Population Mitochondria Different-Phenotype (%) [11]: 49% | Population Mitotic Cells (%) [11]: 21% | Population Normal (%) [11]: 91% | Population Pyknosed Nuclei (%) [11]: 8% | Population Tubulin-Different-Phenotype (%) [11]: 92% | Total Cell Count [11]: 187 | Population Apoptotic (%) [12]: 61% | Population Fragmented Nuclei (%) [12]: 46% | Population Healthy Nuclei (%) [12]: 47% | Population Hoechst High Intensity Objects (%) [12]: 2% | Population Membrane Permeable-Phenotype (%) [12]: 7% | Population Mitochondria Different-Phenotype (%) [12]: 26% | Population Mitotic Cells (%) [12]: 38% | Population Normal (%) [12]: 97% | Population Pyknosed Nuclei (%) [12]: 6% | Population Tubulin-Different-Phenotype (%) [12]: 89% | Total Cell Count [12]: 299
